Several values for one entry are separate records, joined by “and”; a condition that tells them apart may be missing. Equal entries are not always repeated.
Experiments:
[1] = target: D3 dopamine receptors (transfected HEK cells) (Homo sapiens, UniProt P35462); test: Whole cell forskolin-dependent adenylyl cyclase inhibition assay, D3; assay type: cell-based; conditions: for Functional classification at D3 dopamine receptors: compared to quinpirole; for %IA D3: intrinsic activity, compared to the full agonist quinpirole
D3 dopamine receptors (transfected HEK cells), sequence (P35462 whole entry): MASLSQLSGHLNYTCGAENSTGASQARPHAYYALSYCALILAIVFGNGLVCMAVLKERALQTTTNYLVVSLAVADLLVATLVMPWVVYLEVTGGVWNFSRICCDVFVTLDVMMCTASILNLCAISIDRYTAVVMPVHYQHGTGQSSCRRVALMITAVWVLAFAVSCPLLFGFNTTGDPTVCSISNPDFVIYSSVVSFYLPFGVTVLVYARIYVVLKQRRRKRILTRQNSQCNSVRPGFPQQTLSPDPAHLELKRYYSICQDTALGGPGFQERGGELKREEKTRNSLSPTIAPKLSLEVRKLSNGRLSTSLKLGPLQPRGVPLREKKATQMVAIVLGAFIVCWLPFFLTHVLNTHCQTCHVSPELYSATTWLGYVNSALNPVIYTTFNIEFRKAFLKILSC

[2] = target: human D3 dopamine receptors expressed in HEK 293 cells (Homo sapiens, UniProt P35462); test: Dopamine receptor filtration binding assay, [125I]-IABN competition, D3; conditions: for D3 (Ki): mean Ki ± S.E.M., [125I]-IABN, HEK 293 membranes, unit printed in b5 only
human D3 dopamine receptors expressed in HEK 293 cells, sequence (P35462 whole entry): as above

[3] = target: D2 dopamine receptors (transfected HEK cells) (Homo sapiens, UniProt P14416); test: Whole cell forskolin-dependent adenylyl cyclase inhibition assay, D2; assay type: cell-based; conditions: intrinsic activity
D2 dopamine receptors (transfected HEK cells), sequence (P14416 whole entry): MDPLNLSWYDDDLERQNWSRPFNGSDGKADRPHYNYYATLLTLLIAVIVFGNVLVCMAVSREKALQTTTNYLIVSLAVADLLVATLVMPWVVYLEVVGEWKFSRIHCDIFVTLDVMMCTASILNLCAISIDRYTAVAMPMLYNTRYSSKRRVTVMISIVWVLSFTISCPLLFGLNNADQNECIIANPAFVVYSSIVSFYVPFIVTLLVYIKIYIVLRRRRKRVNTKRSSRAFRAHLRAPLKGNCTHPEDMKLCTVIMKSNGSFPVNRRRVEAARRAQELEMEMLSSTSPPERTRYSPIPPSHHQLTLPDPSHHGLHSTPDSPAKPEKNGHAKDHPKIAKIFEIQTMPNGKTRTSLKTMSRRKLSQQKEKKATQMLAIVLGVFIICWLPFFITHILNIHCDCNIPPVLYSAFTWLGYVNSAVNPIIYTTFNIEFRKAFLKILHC
Outline: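 Transfected HEK cells were prelabelled with 2,8-3H-adenine in serum-free medium for 75 min at 37 °C. They were then incubated with test compound in serum-free medium containing 0.1 mM 3-isobutyl-1-methylxanthine for 20 min at 37 °C. The reaction was stopped with a solution of 10% trichloroacetic acid and 1 mM cyclic AMP, and accumulated 3H-cyclic AMP was measured.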

Row | Compound | Functional classification at D3 dopamine receptors [1] | D3 (Ki) [2] | %IA D2 [3] [%] | %IA D3 [1] | D2:D3 selectivity ratio ([2]; selectivity for D3 versus D2 receptors)
1 | COc1ccccc1N1CCN(CCCCNC(=O)c2ccc(N(C)C)cc2)CC1 [Compound 6, 4-(dimethylamino)-N-(4-(4-(2-methoxyphenyl)piperazin-1-yl)butyl)benzamide] | weak partial agonist/antagonist | subnanomolar | 34 ± 3 |  | 
2 | COc1ccccc1N1CCN(CCCCNC(=O)c2ccc(CCF)cc2)CC1 [Compound 7, 4-(2-fluoroethyl)-N-(4-(4-(2-methoxyphenyl)piperazin-1-yl)butyl)benzamide] |  | subnanomolar | 35 ± 1 |  | 
3 | CN(C)c1ccc(C(=O)NCCCCN2CCN(c3ccccc3OCCF)CC2)cc1 [Compound 8, 4-(dimethylamino)-N-(4-(4-(2-(2-fluoroethoxy)phenyl)piperazin-1-yl)butyl)benzamide] | partial agonist | subnanomolar | 66.3 ± 1 | 64.5 ± 8.3% and 64.5 ± 8% | 23
4 | O=C(NCCCCN1CCN(c2ccccc2OCCF)CC1)c1ccc(-c2ccsc2)cc1 [Compound 9, N-(4-(4-(2-(2-fluoroethoxy)phenyl)piperazin-1-yl)butyl)-4-(thiophen-3-yl)benzamide] | weak partial agonist |  | 29.3 ± 7.3 | 34.4 ± 1.7% | 

— publication PMC3128788 (Nuclear medicine and biology, 2011)
